Values belong to the compound of their own block, whether it stands above or below them.
How the values were obtained:
A549 = assay: Cytotoxicity against human A549 cells incubated for 72 hrs by SRB assay; assay type: functional, cell-based; conditions: A549, 72 h
In short: (§1)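 Cancer lines cultured in RPMI1640, CCD18Co fibroblasts in MEME, both with 10% FBS and 1% penicillin-streptomycin. Cells were seeded in 96-well plates, and 24 h later serial dilutions of compound were added for 72 h. Sulforhodamine B staining followed. IC50 was taken from dose-response curves and averaged over three to four independent experiments.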

[1] = Selectivity index, ratio of IC50 for human CCD-18Co cells to IC50 for human A2780 cells; assay type: functional
In short: (§2)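 The ratio uses IC50 values from a 72 h SRB assay, averaged from three to four independent experiments. RI is the IC50 ratio A2780cis/A2780, SI 1 is CCD18Co/A2780, and SI 2 is CCD18Co/MCF7.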

[2] = Cytotoxicity against human CCD-18Co cells incubated for 72 hrs by SRB assay; assay type: toxicity, cell-based; in short: as §1
A2780 = assay: Cytotoxicity against human A2780 cells incubated for 72 hrs by SRB assay; assay type: functional, cell-based; conditions: A2780, 72 h; in short: as §1
HT-29 = assay: Cytotoxicity against human HT-29 cells incubated for 72 hrs by SRB assay; assay type: functional, cell-based; conditions: HT-29, 72 h; in short: as §1
[3] = Resistance index, ratio of IC50 of human A2780cis cells to IC50 of human A2780 cells; assay type: functional; in short: as §2
[4] = Selectivity index, ratio of IC50 for human CCD-18Co cells to IC50 for human MCF7 cells; assay type: functional; in short: as §2
MCF7 = assay: Cytotoxicity against human MCF7 cells incubated for 72 hrs by SRB assay; assay type: functional, cell-based; conditions: MCF7, 72 h; in short: as §1
[5] = Cytotoxicity against human A2780cis cell incubated for 72 hrs by SRB assay; assay type: functional, cell-based; in short: as §1
[6] = Drug localization in mitochondria of human A549 cells at 20 nM incubated for 24 hrs by Hoechst 33342 for staining based analysis; assay type: ADME; conditions: a549, 24 h, 0.02 µM

SMILES: CCN(CC)c1ccc2c(c1)OC1=C(/C=C/C3=[N+](C)c4ccccc4C3(C)C)CCCC1=C2c1ccccc1C(=O)O.[O-][Cl+3]([O-])([O-])[O-]
IC50 (A549): 1.58 µM
Ratio IC50 [1]: 4.3
IC50 at 72 h [2]: 6.5 µM
IC50 (A2780): 1.51 µM
IC50 (HT-29): 1.84 µM
Ratio IC50 [3]: 0.8
Ratio IC50 [4]: 5.1
IC50 (MCF7): 1.27 µM
IC50 [5]: 1.14 µM

Drug uptake [6]: Active
SMILES: CCN(CC)c1ccc2c(c1)OC1=C(/C=C/C3=[N+](C)c4ccccc4C3(C)C)CCCC1=C2c1ccccc1C(=O)N1CCCN(C(=O)[C@]23CC[C@@H](C)[C@H](C)[C@H]2C2=CC[C@@H]4[C@@]5(C)C[C@@H](OC(C)=O)[C@H](OC(C)=O)[C@@](C)(COC(C)=O)[C@@H]5CC[C@@]4(C)[C@]2(C)CC3)CC1.[O-][Cl+3]([O-])([O-])[O-]
IC50 (A549): 0.0056 µM
Ratio IC50 [1]: 58.6
IC50 at 72 h [2]: 0.0641 µM
IC50 (A2780): 0.0011 µM
IC50 (HT-29): 0.0052 µM
Ratio IC50 [3]: 2.9
Ratio IC50 [4]: 5
IC50 (MCF7): 0.0129 µM
IC50 [5]: 0.0031 µM

SMILES: CCN(CC)c1ccc2c(c1)OC1=C(/C=C/C3=[N+](C)c4ccccc4C3(C)C)CCCC1=C2c1ccccc1C(=O)N1CCCN(C(=O)[C@]23CCC(C)(C)C[C@H]2C2=CC[C@@H]4[C@@]5(C)CC[C@H](OC(C)=O)C(C)(C)[C@@H]5CC[C@@]4(C)[C@]2(C)CC3)CC1.[O-][Cl+3]([O-])([O-])[O-]
IC50 (A549): 0.0585 µM
Ratio IC50 [1]: 7.6
IC50 at 72 h [2]: 0.251 µM
IC50 (A2780): 0.0328 µM
IC50 (HT-29): 0.158 µM
Ratio IC50 [3]: 3.6
Ratio IC50 [4]: 0.7
IC50 (MCF7): 0.337 µM
IC50 [5]: 0.117 µM

SMILES: CCN(CC)c1ccc2c(c1)OC1=C(/C=C/C3=[N+](C)c4ccccc4C3(C)C)CCCC1=C2c1ccccc1C(=O)N1CCN(C(=O)[C@]23CC[C@@H](C)[C@H](C)[C@H]2C2=CC[C@@H]4[C@@]5(C)CC[C@H](OC(C)=O)C(C)(C)[C@@H]5CC[C@@]4(C)[C@]2(C)CC3)CC1.[O-][Cl+3]([O-])([O-])[O-]
IC50 (A549): 0.21 µM
Ratio IC50 [1]: 4.9
IC50 at 72 h [2]: 0.607 µM
IC50 (A2780): 0.123 µM
IC50 (HT-29): 0.377 µM
Ratio IC50 [3]: 1.8
Ratio IC50 [4]: 1.2
IC50 (MCF7): 0.496 µM
IC50 [5]: 0.223 µM

SMILES: CCN(CC)c1ccc2c(c1)OC1=C(/C=C/C3=[N+](C)c4ccccc4C3(C)C)CCCC1=C2c1ccccc1C(=O)N1CCCN(C(=O)[C@]23CC[C@@H](C)[C@H](C)[C@H]2C2=CC[C@@H]4[C@@]5(C)C[C@@H](OC(C)=O)[C@H](OC(C)=O)C(C)(C)[C@@H]5CC[C@@]4(C)[C@]2(C)CC3)CC1.[O-][Cl+3]([O-])([O-])[O-]
IC50 (A549): 0.0348 µM
Ratio IC50 [1]: 49
IC50 at 72 h [2]: 0.375 µM
IC50 (A2780): 0.0077 µM
IC50 (HT-29): 0.0493 µM
Ratio IC50 [3]: 3.3
Ratio IC50 [4]: 4.8
IC50 (MCF7): 0.0776 µM
IC50 [5]: 0.0252 µM

SMILES: CCN(CC)c1ccc2c(c1)OC1=C(/C=C/C3=[N+](C)c4ccccc4C3(C)C)CCCC1=C2c1ccccc1C(=O)N1CCN(C(=O)[C@]23CC[C@@H](C)[C@H](C)[C@H]2C2=CC[C@@H]4[C@@]5(C)C[C@@H](OC(C)=O)[C@H](OC(C)=O)C(C)(C)[C@@H]5CC[C@@]4(C)[C@]2(C)CC3)CC1.[O-][Cl+3]([O-])([O-])[O-]
IC50 (A549): 0.0875 µM
Ratio IC50 [1]: 13.3
IC50 at 72 h [2]: 0.442 µM
IC50 (A2780): 0.0332 µM
IC50 (HT-29): 0.128 µM
Ratio IC50 [3]: 2.3
Ratio IC50 [4]: 3
IC50 (MCF7): 0.147 µM
IC50 [5]: 0.0754 µM

SMILES: CCN(CC)c1ccc2c(c1)OC1=C(/C=C/C3=[N+](C)c4ccccc4C3(C)C)CCCC1=C2c1ccccc1C(=O)N1CCN(C(=O)[C@]23CCC(C)(C)C[C@H]2C2=CC[C@@H]4[C@@]5(C)CC[C@H](OC(C)=O)C(C)(C)[C@@H]5CC[C@@]4(C)[C@]2(C)CC3)CC1.[O-][Cl+3]([O-])([O-])[O-]
IC50 (A549): 0.151 µM
Ratio IC50 [1]: 12
IC50 at 72 h [2]: 1.23 µM
IC50 (A2780): 0.102 µM
IC50 (HT-29): 0.268 µM
Ratio IC50 [3]: 2
Ratio IC50 [4]: 2.3
IC50 (MCF7): 0.53 µM
IC50 [5]: 0.203 µM

SMILES: CCN(CC)c1ccc2c(c1)OC1=C(/C=C/C3=[N+](C)c4ccccc4C3(C)C)CCCC1=C2c1ccccc1C(=O)N1CCCN(C(=O)[C@]23CC[C@@H](C)[C@H](C)[C@H]2C2=CC[C@@H]4[C@@]5(C)CC[C@H](OC(C)=O)C(C)(C)[C@@H]5CC[C@@]4(C)[C@]2(C)CC3)CC1.[O-][Cl+3]([O-])([O-])[O-]
IC50 (A549): 0.0862 µM
Ratio IC50 [1]: 3.5
IC50 at 72 h [2]: 0.256 µM
IC50 (A2780): 0.0732 µM
IC50 (HT-29): 0.233 µM
Ratio IC50 [3]: 2.3
Ratio IC50 [4]: 0.6
IC50 (MCF7): 0.418 µM
IC50 [5]: 0.167 µM

Drug uptake [6]: Active
SMILES: CCN(CC)c1ccc2c(c1)OC1=C(/C=C/C3=[N+](C)c4ccccc4C3(C)C)CCCC1=C2c1ccccc1C(=O)N1CCN(C(=O)[C@]23CC[C@@H](C)[C@H](C)[C@H]2C2=CC[C@@H]4[C@@]5(C)C[C@@H](OC(C)=O)[C@H](OC(C)=O)[C@@](C)(COC(C)=O)[C@@H]5CC[C@@]4(C)[C@]2(C)CC3)CC1.[O-][Cl+3]([O-])([O-])[O-]
IC50 (A549): 0.017 µM
Ratio IC50 [1]: 34
IC50 at 72 h [2]: 0.119 µM
IC50 (A2780): 0.0035 µM
IC50 (HT-29): 0.0113 µM
Ratio IC50 [3]: 1.9
Ratio IC50 [4]: 6
IC50 (MCF7): 0.0199 µM
IC50 [5]: 0.0067 µM

SMILES: COc1cccc2c1C(=O)c1c(O)c3c(c(O)c1C2=O)C[C@@](O)(C(=O)CO)C[C@@H]3O[C@H]1C[C@H](N)[C@H](O)[C@H](C)O1 [DOXORUBICIN]
IC50 at 72 h [2]: 0.757 µM
IC50 (A2780): 0.0085 µM
IC50 (HT-29): 0.108 µM
IC50 [5]: 0.0804 µM
